Activity calls are given as the source filed them. No cut-off for these calls is given here.
Assays:
OPM-2/BTZ [1] = assay: Downregulation of CDK1 protein expression in human OPM-2/BTZ cells incubated at 0.3 to 3 micromol/L for 48 hrs by Western blot analysis; format: functional, cell-based; details: dose 0.3-3 µmol/L
NCI-H929 [2] = assay: Downregulation of cyclin D1 protein expression in human NCI-H929 cells incubated at 0.3 to 3 micromol/L for 48 hrs by Western blot analysis; format: functional, cell-based; details: dose 0.3-3 µmol/L
Summary of the method: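 MM.1S and H929 cells given TAS-117 at the indicated doses for 48 h. Protein levels assessed by immunoblot.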

MM1.S [3] = assay: Cytotoxicity against human MM1.S cells transduced with EZH1 assessed as enhanced sensitivity at 0.156 to 2.5 micromol/L 48 hrs by MTS assay; format: functional, cell-based; details: dose 0.156-2.5 µmol/L
Summary of the method: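 MM.1S or H929 cells transduced with lentiviral shRNA against EZH1 or against luciferase (shLuc control), then given TAS-117 at the indicated doses for 48 h. Viability by MTS relative to untreated control; mean ± SD of triplicates; compared with shLuc.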

MM1.S [4] = assay: Synergistic activity against human MM.1S cells assessed as combination index […] at 0.125 uM incubated for 48 hrs by […]; format: functional
Summary of the method: (§1)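 Cells were exposed to the EZH2/EZH1 inhibitor (UNC1999 or GSK126) for 72 h in total, with the Akt inhibitor added for the last 48 h. Viability was read by MTS assay relative to untreated control cells, in triplicate. The combination index for each dose pair came from isobologram analysis.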

OPM-2 [5] = assay: Synergistic activity against human OPM-2 cells assessed as combination index preincubated in presence of 2.5 uM UNC1999 for 72 hrs followed by compound addition at 2.5 uM incubated for 48 hrs by MTT assay; format: functional
NCI-H929 [6] = assay: Induction of apoptosis in human NCI-H929 cells assessed as necrotic cells at 2 micromol/L incubated for 12 hrs by annexin V/PI staining based flow cytometry (reference value: 2.61%); format: functional; details: dose 2 µmol/L, at 2 µM
NCI-H929 [7] = assay: Synergistic activity against human NCI-H929 cells assessed as combination index […] in presence of 2.5 uM UNC1999 […] at 0.125 uM incubated for 48 hrs by […]; format: functional; summary of the method: as §1
NCI-H929 [8] = assay: Downregulation of EZH2 mRNA expression in human NCI-H929 cells at 0.3 to 3 micromol/L after 24 hrs by qRT-PCR analysis; format: functional, cell-based; details: dose 0.3-3 µmol/L
Summary of the method: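 MM.1S and H929 cells given TAS-117 at the indicated doses for 24 h. mRNA measured by RT-qPCR, fold change after normalization to GAPDH; SD of triplicates; significance versus untreated control.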

OPM-2 [9] = assay: Synergistic activity against human OPM-2 cells assessed as combination index preincubated in presence of 5 uM UNC1999 for 72 hrs followed by compound addition at 5 uM incubated for 48 hrs by MTS assay
MM1.S [10] = assay: Synergistic activity against human MM.1S cells assessed as combination index […] in presence of 2.5 uM GSK126 […] at 0.5 uM incubated for 48 hrs by MTT assay; format: functional; summary of the method: as §1
MM1.S [11] = assay: Synergistic activity against human MM.1S cells assessed as combination index […] in presence of 2.5 uM UNC1999 […] […] compound addition at 0.125 uM incubated for 48 hrs by MTT assay; format: functional; summary of the method: as §1
MM1.S [12] = assay: Synergistic activity against human MM.1S cells assessed as combination index […] in presence of 2.5 uM UNC1999 […] at 0.5 uM incubated for 48 hrs by […]; format: functional; summary of the method: as §1
NCI-H929 [13] = assay: Upregulation of H3K27me3 protein expression in human NCI-H929 cells at 0.3 to 5 micromol/L for 6 to 48 hrs by Western blot analysis; format: functional, cell-based; details: dose 0.3-5 µmol/L, time 6-48 hrs
Summary of the method: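 H3K27me3 was detected by immunoblot in MM.1S and H929 cells. Cells were given graded TAS-117 for 48 h, or 5 μmol/L for the indicated times. Signal is quantified relative to the H3 loading control.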

MM1.S [14] = assay: Upregulation of EZH1 mRNA expression in human MM1.S cells transduced with EZH1 at 0.3 micromol/L after 24 hrs by qRT-PCR analysis relative to control; format: functional, cell-based; details: dose 0.3 µmol/L
Summary of the method: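 MM.1S cells were transduced with lentiviral shRNA against EZH1 or luciferase (shLuc control). Cells were then given graded TAS-117 for 24 h. EZH1 mRNA was measured by qRT-PCR and normalized to GAPDH.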

MM1.S [15] = assay: Upregulation of FOXO4 […] expression in human MM1.S cells assessed as enhanced nuclear accumulation at 1 micromol/L after 24 hrs by immunofluorescence staining; format: functional, cell-based; details: dose 1.0 µmol/L
OPM-2/BTZ [16] = assay: Downregulation of EZH2 protein expression in human OPM-2/BTZ cells at 0.3 to 5 micromol/L for 6 to 48 hrs by Western blot analysis; format: functional, cell-based; details: dose 0.3-5 µmol/L, time 6-48 hrs
NCI-H929 [17] = assay: Synergistic activity against human NCI-H929 cells assessed as combination index […] in presence of 5 uM GSK126 […] compound addition at 0.5 uM incubated for 48 hrs by […]; format: functional; summary of the method: as §1
MM1.S [18] = assay: Synergistic activity against human MM.1S cells assessed as combination index […] at 0.125 uM incubated for 48 hrs MTT assay; format: functional; summary of the method: as §1
MM1.S [19] = assay: Upregulation of FOXO3 […] expression in human MM1.S cells assessed as enhanced nuclear accumulation at 1 micromol/L after 24 hrs by immunofluorescence staining; format: functional, cell-based; details: dose 1.0 µmol/L
OPM-2 [20] = assay: Synergistic activity against human OPM-2 cells assessed as combination index preincubated in presence of 5 uM GSK126 for 72 hrs followed by compound addition at 1.25 uM incubated for 48 hrs by MTT assay; format: functional
MM1.S [21] = assay: Upregulation of BIM mRNA expression in human MM1.S cells at 1 micromol/L after 24 hrs by qRT-PCR analysis; format: functional, cell-based; details: dose 1.0 µmol/L
NCI-H929 [22] = assay: Upregulation of FOXO3 in human NCI-H929 cells assessed as enhanced nuclear accumulation at 0.5 micromol/L after 24 hrs by immunofluorescence staining; format: functional, cell-based; details: dose 0.5 µmol/L
Summary of the method: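 MM.1S and H929 cells were treated with or without 0.5 μmol/L TAS-117 for 24 h. Cells were immunostained with anti-FOXO3. Jurkat cells served as positive control and cells without primary antibody as negative control. Read-out was the average fluorescence intensity of the nuclear FOXO3 fraction versus untreated cells.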

OPM-2/BTZ [23] = assay: Synergistic activity against human OPM-2/BTZ cells assessed as combination index preincubated in presence of 2.5 uM GSK126 for 72 hrs followed by compound addition at 0.5 uM incubated for 48 hrs by MTT assay; format: functional
OPM-2 [24] = assay: Synergistic activity against human OPM-2 cells assessed as combination index preincubated in presence of 2.5 uM UNC1999 for 72 hrs followed by compound addition at 5 uM incubated for 48 hrs by MTT assay; format: functional
OPM-2 [25] = assay: Synergistic activity against human OPM-2 cells assessed as combination index preincubated in presence of 2.5 uM GSK126 for 72 hrs followed by compound addition at 2.5 uM incubated for 48 hrs by MTT assay; format: functional
OPM-2/BTZ [26] = assay: Synergistic activity against human OPM-2/BTZ cells assessed as combination index preincubated in presence of 5 uM GSK126 for 72 hrs followed by compound addition at 1 uM incubated for 48 hrs by MTT assay; format: functional

In the case of `C[C@]1(O)C[C@@](N)(c2ccc(-c3nc4n(c3-c3ccccc3)COc3ccncc3-4)cc2)C1` [PIFUSERTIB], the Activity (OPM-2/BTZ [1]) is reported as “Active”, the Activity (NCI-H929 [2]) is reported as “Active” and the Activity (MM1.S [3]) is reported as “Active”. For the same molecule, the CI (MM1.S [4]) was 1.08, the CI (OPM-2 [5]) was 2.79 and the Activity (NCI-H929 [6]) was 0.35%. For the same molecule, the CI (NCI-H929 [7]) was 0.783, the Activity (NCI-H929 [8]) was “Active” and the CI (OPM-2 [9]) was 6.32. The CI (MM1.S [10]) was 0.619, the CI (MM1.S [11]) was 0.217 and the CI (MM1.S [12]) was 0.277. The Activity (NCI-H929 [13]) was “Active”, the Activity (MM1.S [14]) was “Active” and the Activity (MM1.S [15]) was “Active”. For the same molecule, the Activity (OPM-2/BTZ [16]) was “Active”, the CI (NCI-H929 [17]) was 7.883 and the CI (MM1.S [18]) was 0.253. The Activity (MM1.S [19]) was “Active”, the CI (OPM-2 [20]) was 1.44 and the Activity (MM1.S [21]) was “Active”. The Activity (NCI-H929 [22]) was “Active”, the CI (OPM-2/BTZ [23]) was 0.296 and the CI (OPM-2 [24]) was 3.1. The CI (OPM-2 [25]) was 2.563 and the CI (OPM-2/BTZ [26]) was 1.274.

Reference: ChEMBL document CHEMBL5647697, “Akt inhibition synergizes with polycomb repressive complex 2 inhibition in the treatment of multiple myeloma” (2019)
